Compounds with a hit are over-represented: about 2.1% of the library has one in this group of screens.
KLK7 zymogen act: proKLK7 zymogen activators, primary screen, biochemical, fluorescence intensity; activation, % at 7 µM; 0.9% of 370,000 active; Kallikrein-7 (Homo sapiens), P49862; purified proKLK7, EDANS-DABCYL substrate fluorescence; 100% is mature enzyme control, 0% vehicle;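 active = activation above the mean of all tested compounds plus 3 SD, computed per campaign excluding outliers beyond control limits, cut at about 13% in these data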
Runt-SMMHC FRET: inhibitors of RUNX1 Runt–CBFb-SMMHC binding, primary screen, biochemical, FRET, Cerulean-Runt, Venus-CBFb-SMMHC, uHTS | Cerulean-Runt/Venus-CBFb-SMMHC FRET ratio 530/480, 1 h | 0.74% of 220,000 active | AID 1434, 2008 | inhibition, % at 20 µM;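 active = mean inhibition across duplicate retests at 20 µM reaching about 50%, limit read from the data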;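 note: 0% = DMSO wells and 100% = wells with excess untagged CBFb-SMMHC; inhibitors lower the FRET ratio by blocking Runt binding to CBFb-SMMHC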
RanGTP-Impb inh: inhibitors of RanGTP-importin-beta interaction, primary screen, biochemical, FRET, CFP-Ran, YFP-importin-beta, homogeneous; cell-free CFP-Ran/YFP-importin-beta FRET ratio; inhibition, % (test concentration not listed); 1.1% of 300,000 active;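 active = more than half of the replicate wells show a fall in the fluorescence ratio signal beyond about 16%, limit read from the data, passing the limit was not always enough; inconclusive = exactly half of the replicate wells pass the set limit; inactive = fewer than half of replicates pass the limit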;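 note: 0% = DMSO wells and 100% = Ran loaded with GDP instead of GTP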
Runt-CBFb FRET: inhibitors of RUNX1 Runt–CBFb binding, primary screen, biochemical, FRET, Cerulean-Runt, Venus-CBFb, uHTS; Runt-related transcription factor 1 (Homo sapiens) + Core-binding factor subunit beta …; inhibition, % at 20 µM; Cerulean-Runt/Venus-CBFb FRET ratio 530/480, 1 h; 0.46% of 220,000 active;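 active = inhibition over about 50% at 20 µM in the single-dose screen, limit read from the data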;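 note: 0% = DMSO wells and 100% = excess unlabeled CBFb competitor control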
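Assay system: Cerulean-tagged RUNX1 Runt domain (FRET donor) fusion protein / Amount: 100 nM each of Venus-CBFb and Cerulean-Runt domain / Medium: Tris buffer pH 7.5 with salts and BSA / Also added: Venus-CBFb 100 nM / Schedule: 1 h complex formation plus 1 h compound treatment, room temperature / Signal: FRET fluorescence / Read-out: loss of energy transfer signal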
MEX-5 binding: MEX-5 zinc finger RNA-binding disruptors – biochemical, C. elegans, fluorescence polarization, MLPCN library, primary screen. Zinc finger protein mex-5 (Caenorhabditis elegans), Q9XUB2. MEX-5/FITC-TCR2 RNA binding; hits give low values. activity score (negative = inhibition of binding), % at 10 µM. 0.38% of 300,000 active;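 active = inhibition past about -25% in most replicates, and total fluorescence under double the plate's negative control median, limit read from the data; inconclusive = replicates evenly split on the limit, or fluorescence at least double controls; inactive = too little inhibition in most replicates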;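 note: 0% = DMSO and -100% = 5 µM competing unlabeled TCR2 RNA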
* = called active by the depositor; ? = inconclusive; . = no result shown.

SMILES	KLK7 zymogen act	Runt-SMMHC FRET	RanGTP-Impb inh	Runt-CBFb FRET	MEX-5 binding
CCc1ccc(NC(=O)CSc2nc(C)cs2)cc1	-0.1	.	.	.	.
COC(=O)c1noc(C)c1-c1ccnn1C(=O)c1ccc(C)cc1	-0.4	-6.4	11.7*	-0.7	2.6
COc1cccc(CNC(=O)C2CCN(S(=O)(=O)c3ccc4c(c3)CC(C)N4C(C)=O)CC2)c1 (configuration not stated)	0.1	.	-2.0	.	1.4
O=C(Nc1ccc2c(c1)oc1ccccc12)c1ccc2c(c1)OCO2	-1.1	0.5	8.2	0.9	0.5
COc1ccc(C(=O)NCCNc2nc3c(C)cccc3cc2C#N)cc1OC	-1.2	.	39.5*	.	-0.5
Nc1cccc2c1C(=O)N(C(=O)/C=C/c1cccc(F)c1)C2=O	-5.4	89.6*	27.4*	-42.0	-1.5
COC(=O)c1ccc([C@H]2CC(=O)O2)cc1	0.3	.	1.2	.	-0.3
Cc1ccc2cc(C#N)c(NCCNC(=O)C3CCC3)nc2c1C	1.0	78.3*	19.3*	37.9	1.7
CC(=O)c1cc2c(O)c(O)ccc2o1	3.0	1.9	-0.3	6.1	-0.2
CCC(C)(C)n1nnnc1C(c1cc2cccc(C)c2[nH]c1=O)N1CCN(C(=O)c2ccco2)CC1 (configuration not stated)	-1.3	-131.0	17.0*	-18.0	-2.8
O=C(O)c1cc(-c2ccc(/C=C3\NC(=O)N(c4ccc(Cl)cc4)C3=O)o2)ccc1Cl	0.0	81.1*	8.8	18.0	?
COC(=O)c1cc(-c2ccc(C(C)(C)C)cc2)c(=O)n2c1CCC2	-0.1	.	.	.	.
Cc1cccn2c(=O)c3cc(C(=O)NCc4ccco4)c(=N)n(C4CCCC4)c3nc12	-115.3	.	130.0*	.	-8.6
CC(=O)c1nn(-c2ccc(Cl)cc2)c(=O)[nH]c1=O	-0.4	.	-0.4	.	0.7
CC1CCN(S(=O)(=O)N2CCC(C(=O)NCc3ccc(F)cc3Cl)CC2)CC1	-0.2	.	.	.	.
COc1ccccc1/C=C/C=N/Nc1cccc(C(=O)O)c1	-3.8	.	76.0*	.	-0.7
COc1cccc(-c2c3c([nH]c(=O)c2C#N)CCc2cc(OC)ccc2-3)c1	.	80.2*	93.9*	89.3*	-0.2
CCN(CC)CCCNC(=O)C1CCC(=O)N(c2ccc(OC)cc2)C1c1ccc(F)cc1 (configuration not stated)	-0.3	-9.7	53.7*	-1.9	0.4
COc1ccc(COc2cc(-c3cccc(OC)c3)nc3ccc(NC(=O)c4ccc(C)cc4)cc23)cc1	-7.7	7.1	0.4	-8.2	1.5
CC(C)C(=O)Nc1cccc(COc2ccc(CN(Cc3ccccc3)C(=O)OC(C)(C)C)cc2)c1	-0.6	.	.	.	.
CCNC(=O)NC1(C(=O)N2CCC(Cc3ccccc3)CC2)CCCCC1	0.3	.	?	.	4.1
Cc1c(-c2ccnc3cc(C(=O)O)nn23)cnn1C	8.5	0.1	-2.7	-1.3	-0.8
COc1cc(-c2nnc(SCc3cc(=O)oc4cc(O)c(O)cc34)o2)cc(OC)c1OC	-20.5	58.7*	9.1	67.3*	-3.2
CC1C2(C)OCC(C#N)(C(=N)O2)C1(C#N)C#N (configuration not stated)	.	51.2*	7.4	21.4	-11.9
C=CCn1c2ccccc2c(=O)c2cc(C#CC3(O)CCCCC3)ccc21	-7.8	.	161.1*	.	0.3
CC1(C)CC(=O)CC(=Nc2ccc(C(=O)O)cc2)C1	0.8	2.6	44.9*	-0.4	1.1
Cn1c(=O)c2c(-c3ccccc3)n(-c3ccccc3Br)cc2n(C)c1=O	0.0	.	.	.	.
O=C(Cc1ccc(NC(=O)C2CCN(C(=O)C3CCC3)CC2)cc1)Nc1cccc(C(=O)N2CCCCC2)c1	0.2	.	.	.	.
Cc1cccc2cc(C#N)c(NCCNS(=O)(=O)c3ccc4c(c3)OCCO4)nc12	-1.2	76.0*	?	28.2	-6.0
COc1cccc(-c2nc(Cl)nc3cc(Cl)ccc23)c1	-0.9	.	.	.	.
